Measurements as given in ChEMBL document CHEMBL3297699, “Synthesis of novel fluoro analogues of MKC442 as microbicides” (J Med Chem, 2014).

Columns and labels:
[1] = system: Human immunodeficiency virus 1; assay: Antiviral activity against HIV1 MP1308 infected in human dendritic cells assessed as inhibition of p24; settings: Human immunodeficiency virus 1, MP1308, dendritic cells
[2] = system: Human immunodeficiency virus 1; assay: Antiviral activity against HIV1 MP411 infected in human dendritic cells assessed as inhibition of p24 in supernatants; settings: Human immunodeficiency virus 1, MP411, dendritic cells
[3] = system: Human immunodeficiency virus 1; assay: Antiviral activity against 6-[(3,5-Dimethylphenyl)fluoromethyl]-5-ethyl-1-{[[4-(3-hydroxyprop-1-ynyl)benzyl]oxy]methyl}pyrimidine-2,4(1H,3H)-dione-resistant HIV1 harboring RT 106I, 181C mutant infected in human MT4 cells assessed as inhibition of virus-induced cytopathogenicity after 4 days by MTT assay; type: functional, organism-based; settings: Human immunodeficiency virus 1, MT4
How it was run: (§1)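 MT-4 cells grown at 37 °C, 5% CO2 in RPMI-1640 with 10% FCS, penicillin and streptomycin. Compounds taken up in DMSO at […] (stock), then diluted in medium. 1 × 10^4 cells per well with serial compound dilutions, then HIV-1 inoculum sized to give complete cytopathogenicity by day 4. Viability read by MTT. […] Mean of three independent determinations.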

[4] = system: Human immunodeficiency virus 1; assay: Antiviral activity against HIV1 MP634 infected in human dendritic cells assessed as inhibition of p24 in supernatants; settings: Human immunodeficiency virus 1, MP634, dendritic cells
[5] = system: Human immunodeficiency virus 1; assay: Antiviral activity against NRTI-resistant HIV1 MP1315 infected in human dendritic cells assessed as inhibition of p24 in supernatants; settings: Human immunodeficiency virus 1, MP1315, dendritic cells
[6] = system: Human immunodeficiency virus 1; assay: Antiviral activity against HIV1 MP1033 infected in human dendritic cells assessed as inhibition of p24; settings: Human immunodeficiency virus 1, MP1033, dendritic cells
[7] = system: Human immunodeficiency virus 1; assay: Antiviral activity against zidovudine-resistant HIV1 harboring RT 67N, 70R, 215F, 219Q mutant infected in human MT4 cells assessed as inhibition of virus-induced cytopathogenicity after 4 days by MTT assay; type: functional, organism-based; settings: Human immunodeficiency virus 1, MT4, 96 h
How it was run: as §1

[8] = system: Human immunodeficiency virus 1; assay: Antiviral activity against MC1220-resistant HIV1 harboring RT 100I, 179D, 181C mutant infected in human MT4 cells assessed as inhibition of virus-induced cytopathogenicity after 4 days by MTT assay; type: functional, organism-based; settings: Human immunodeficiency virus 1, MT4, 96 h
How it was run: as §1

[9] = system: Human immunodeficiency virus 1; assay: Antiviral activity against MDR-resistant HIV1 harboring 41L, 74V, 106A, 215Y mutant infected in human MT4 cells assessed as inhibition of virus-induced cytopathogenicity after 4 days by MTT assay; type: functional, organism-based; settings: Human immunodeficiency virus 1, MT4, 96 h
How it was run: as §1

[10] = system: Human immunodeficiency virus 1; assay: Antiviral activity against HIV1 CRF01 infected in human dendritic cells assessed as inhibition of p24 in supernatants; settings: Human immunodeficiency virus 1, CRF01, dendritic cells
[11] = system: Human immunodeficiency virus 1; assay: Antiviral activity against saquinavir-resistant HIV1 infected in human MT4 cells assessed as inhibition of virus-induced cytopathogenicity after 4 days by MTT assay; type: functional, organism-based; settings: Human immunodeficiency virus 1, MT4, 96 h
How it was run: as §1

[12] = system: Human immunodeficiency virus 1; assay: Antiviral activity against TMC125-resistant HIV1 harboring RT 109M, 138K, 190E mutant infected in human MT4 cells assessed as inhibition of virus-induced cytopathogenicity after 4 days by MTT assay; type: functional, organism-based; settings: Human immunodeficiency virus 1, MT4, 96 h
How it was run: as §1

[13] = Cytotoxicity against human MT4 cells after 40 days by MTT assay; type: cell-based
How it was run: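 Mock-infected MT-4 cells at 1 × 10^5 cells/mL, 37 °C, with various compound concentrations for 40 days. One-tenth of the culture is moved every 3−4 days into fresh drug-containing medium at low density to keep growth exponential. Viability is read by MTT at each passage. The value is the maximum concentration still allowing exponential proliferation, as the mean of three determinations.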

[14] = Cytotoxicity against human MT4 cells after 96 hrs by MTT assay; type: cell-based
How it was run: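 Serial compound dilutions (from DMSO stocks at […]) are added, then cells are held 96 h at 37 °C in humidified 5% CO2. Viability is read by MTT. The value is the concentration reducing proliferation by 50%, as the mean of three independent determinations, run in parallel with the antiviral assays.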

[15] = system: Human immunodeficiency virus 1; assay: Antiviral activity against TMC120-resistant HIV1 harboring RT 100I, 138G mutant infected in human MT4 cells assessed as inhibition of virus-induced cytopathogenicity after 4 days by MTT assay; type: functional, organism-based; settings: Human immunodeficiency virus 1, MT4, 96 h
How it was run: as §1

[16] = system: Human immunodeficiency virus 1; assay: Antiviral activity against efavirenz-resistant HIV1 harboring RT 100I, 103R, 179D, 225H mutant infected in human MT4 cells assessed as inhibition of virus-induced cytopathogenicity after 4 days by MTT assay; type: functional, organism-based; settings: Human immunodeficiency virus 1, MT4
How it was run: as §1

[17] = system: Human immunodeficiency virus 1; assay: Antiviral activity against HIV1 infected in human MT4 cells assessed as lowest compound concentration required to irreversibly knock out vial multiplication treated 4 hrs before infection measured after 40 days by MTT assay; type: functional
How it was run: (§2)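 HIV-1-infected MT-4 cells at high MOI (5−10 CCID50/cell) in 40-day assays. Compound is given continuously (chronic), for only the first 4 h after infection, or for 4 h immediately before infection. Cells are resuspended at 10^5 cells/mL every 4 days. The value is the lowest concentration that irreversibly knocks out HIV-1 multiplication, as the mean of three independent determinations.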

[18] = system: Human immunodeficiency virus 1; assay: Antiviral activity against HIV1 W5269 infected in human dendritic cells assessed as inhibition of p24 production; settings: Human immunodeficiency virus 1, W5269, dendritic cells
[19] = system: Human immunodeficiency virus 1; assay: Antiviral activity against wild type HIV1 3B infected in human MT4 cells assessed as inhibition of virus-induced cytopathogenicity after 4 days by MTT assay; type: functional, organism-based; settings: Human immunodeficiency virus 1, 3B, MT4, 96 h
How it was run: as §1

[20] = system: Human immunodeficiency virus 1; assay: Antiviral activity against HIV1 CRF02 infected in human dendritic cells assessed as inhibition of p24 in supernatants; settings: Human immunodeficiency virus 1, CRF02, dendritic cells
[21] = system: Human immunodeficiency virus 1; assay: Antiviral activity against HIV1 infected in human MT4 cells assessed as lowest compound concentration required to irreversibly knock out vial multiplication treated by chronic treatment measured after 40 days by MTT assay; type: functional
How it was run: as §2

[22] = system: Human immunodeficiency virus 1; assay: Antiviral activity against HIV1 MP582 infected in human dendritic cells assessed as inhibition of p24 production; settings: Human immunodeficiency virus 1, MP582, dendritic cells
[23] = system: Human immunodeficiency virus 1; assay: Antiviral activity against […] HIV1 harboring Y181C mutant infected in human MT4 cells assessed as inhibition of virus-induced cytopathogenicity after 4 days by MTT assay; type: functional, organism-based; settings: Human immunodeficiency virus 1, MT4, 96 h
How it was run: as §1

[24] = system: Human immunodeficiency virus 1; assay: Antiviral activity against HIV1 infected in human MT4 cells assessed as lowest compound concentration required to irreversibly knock out vial multiplication treated 4 hrs after infection measured after 40 days by MTT assay; type: functional
How it was run: as §2

[25] = system: Human immunodeficiency virus 1; assay: Antiviral activity against […] HIV1 harboring 103N, 181C mutant infected in human MT4 cells assessed as inhibition of virus-induced cytopathogenicity after 4 days by MTT assay; type: functional, organism-based; settings: Human immunodeficiency virus 1, MT4, 96 h
How it was run: as §1

[26] = system: Human immunodeficiency virus 1; assay: Ratio of EC50 for saquinavir-resistant HIV1 to EC50 for wild type HIV1 3B; type: functional
[27] = system: Human immunodeficiency virus 1; assay: Ratio of EC50 for zidovudine-resistant HIV1 harboring RT 67N, 70R, 215F, 219Q mutant to EC50 for wild type HIV1 3B; type: functional
[28] = system: Human immunodeficiency virus 1; assay: Ratio of EC50 for MDR-resistant HIV1 harboring 41L, 74V, 106A, 215Y mutant to EC50 for wild type HIV1 3B; type: functional
[29] = system: Human immunodeficiency virus 1; assay: Ratio of MC1220 EC50 to compound EC50 for HIV1 MP634 infected in human cells
[30] = system: Human immunodeficiency virus 1; assay: Ratio of EC50 for efavirenz-resistant HIV1 harboring RT 100I, 103R, 179D, 225H mutant to EC50 for wild type HIV1 3B; type: functional

In the case of `Cc1c(C(C)c2c(F)cccc2F)nc(N(C)C)[nH]c1=O` (stereo not given), the EC99 [1] is reported as 0.01 µM, the EC99 [2] is reported as 0.01 µM and the EC50 [3] is reported as 700 nM. The EC99 [4] was 0.1 µM, the EC99 [5] was at most 0.0001 µM and the EC99 [6] was 0.01 µM. For the same compound, the EC50 [7] was 4 nM, the EC50 [8] was 3000 nM and the EC50 [9] was 10 nM. For the same compound, the EC99 [10] was 0.001 µM, the EC50 [11] was 10 nM and the EC50 [12] was 3000 nM. For the same compound, the MNTC at 960 h [13] was 30 µM, the CC50 at 96 h [14] was at least 100000 nM and the EC50 [15] was 2000 nM. The EC50 [16] was 2000 nM, the Activity [17] was under 5 µM and the EC99 [18] was 0.01 µM. It also gave an EC50 [19] of 2 nM, an EC99 [20] of 0.01 µM and an Activity [21] of under 0.1 µM. For the same compound, the EC99 [22] was 0.001 µM, the EC50 [23] was 800 nM and the Activity [24] was under 5 µM. The EC50 [25] was over 20000 nM.
`CCc1c(C(F)c2cc(C)cc(C)c2)n(COCc2ccc(C#CCO)cc2)c(=O)[nH]c1=O` (stereo not given) gave an EC99 [1] of 0.01 µM, a Ratio EC50 [26] of 3.3 and an EC99 [2] of 0.01 µM. The EC50 [3] was 2000 nM, the EC99 [4] was 0.01 µM and the EC99 [5] was 0.0001 µM. The EC99 [6] was 0.01 µM, the Ratio EC50 [27] was 1.7 and the EC50 [7] was 10 nM. For the same compound, the EC50 [8] was 40 nM, the EC50 [9] was 20 nM and the Ratio EC50 [28] was 3.3. It also gave an EC99 [10] of 0.01 µM, an EC50 [11] of 20 nM and an EC50 [12] of 900 nM. For the same compound, the “Ratio EC50” value [29] was 10, the MNTC at 960 h [13] was 10 µM and the CC50 at 96 h [14] was 37000 nM. The EC50 [15] was 10 nM, the EC50 [16] was 100 nM and the Activity [17] was over 20 µM. For the same compound, the EC99 [18] was 0.01 µM, the “Ratio EC50” value [30] was over 10 and the EC50 [19] was 6 nM. The EC99 [20] was 0.1 µM, the Activity [21] was 0.5 µM and the EC99 [22] was 0.01 µM. The EC50 [23] was 40 nM, the Activity [24] was over 20 µM and the EC50 [25] was 300 nM.
